Converted amounts (≈) assume the structure as drawn. The source made the active and inactive calls. The rule behind the calls is not given here.
Legend:
[1] = system: HepG2; test: Cytotoxicity against human HepG2 cells after 24 hrs by CellTiter assay; type: cell-based; conditions: HepG2, 24 h
In short: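 HepG2 cells (passage 27–33) in MEM with 10% FBS, L-glutamine and NEAA, seeded at 1×10^4 per well. Treated next day with compounds at 0.1–100 µM (or 0.1–25 µmol/L), triplicates, <1% DMSO, for 24 h at 37 °C, 5% CO2. MTS reagent added for 2 h, absorbance read at 490 nm. IC50 taken against untreated (100%) and 10% DMSO (0%) controls.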

[2] = system: Staphylococcus aureus; test: Antibacterial activity against methicillin-resistant Staphylococcus aureus H 5996/08 after 24 hrs by broth microdilution method; type: functional; conditions: H 5996/08, 24 h
In short: (§1)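 Broth microdilution in Mueller–Hinton broth, compounds dissolved in DMSO, tested over a dilution series from 500 downward. MIC taken as ≥95% growth reduction (IC95) versus drug-free control. Benzylpenicillin comparator. Readings at 24 and 48 h.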

[3] = system: Mycobacterium avium; test: Antimycobacterial activity against isoniazid, rifampicin, ethambutol and ofloxacin-resistant Mycobacterium avium My 330/88 after 21 days; type: functional; conditions: My 330/88, 504 h
In short: (§2)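 Micromethod MIC in Šula's semisynthetic medium at 37 °C. Compounds added in DMSO at 1000 down to 0.032 µmol/L. Isoniazid standard in sterile water at 0.5–250 µmol/L. Inocula: H37Rv 10^3, M. avium 10^5, M. kansasii 10^4. Read at 14 and 21 d, plus 7 d for M. kansasii.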

[4] = system: Staphylococcus aureus; test: Antibacterial activity against Staphylococcus aureus CCM 4516/08 after 48 hrs by broth microdilution method; type: functional; conditions: CCM 4516/08, 48 h; in short: as §1
[5] = system: Staphylococcus epidermidis; test: Antibacterial activity against Staphylococcus epidermidis H 6966/08 after 48 hrs by broth microdilution method; type: functional; conditions: H 6966/08, 48 h; in short: as §1
[6] = system: Mycobacterium kansasii; test: Antimycobacterial activity against Mycobacterium kansasii My 235/80 after 7 days; type: functional; conditions: My 235/80, 168 h; in short: as §2
[7] = system: Mycobacterium tuberculosis; test: Antimycobacterial activity against Mycobacterium tuberculosis H37Rv My 331/88 after 21 days; type: functional; conditions: H37Rv My 331/88, 504 h; in short: as §2
[8] = system: Mycobacterium kansasii; test: Antimycobacterial activity against Mycobacterium kansasii My 235/80 after 21 days; type: functional; conditions: My 235/80, 504 h; in short: as §2
[9] = system: Trichophyton mentagrophytes; test: Antifungal activity against Trichophyton mentagrophytes 445 after 72 hrs by broth microdilution method; type: functional; conditions: Trichophyton mentagrophytes, 445, 72 h
In short: (§3)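 Filamentous dermatophyte tested by broth microdilution in RPMI 1640 with glutamine, fluconazole as reference. Value expressed as IC50 relative to growth control. Read at 72 and 120 h.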

[10] = system: Trichosporon asahii; test: Antifungal activity against Trichosporon asahii 1188 after 24 hrs by broth microdilution method; type: functional; conditions: Trichosporon asahii, 1188, 24 h
In short: (§4)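 Broth microdilution in RPMI 1640 with glutamine, fluconazole as reference. For yeasts, MIC is ≥80% growth reduction (IC80) versus control. For filamentous fungi, the value is expressed as IC50. Readings at 24 and 48 h.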

[11] = system: Mycobacterium kansasii; test: Antimycobacterial activity against Mycobacterium kansasii My 235/80 after 14 days; type: functional; conditions: My 235/80, 336 h; in short: as §2
[12] = system: Aspergillus fumigatus; test: Antifungal activity against Aspergillus fumigatus 231 after 48 hrs by broth microdilution method; type: functional; conditions: Aspergillus fumigatus, 231, 48 h; in short: as §4
[13] = system: Pseudomonas aeruginosa; test: Antibacterial activity against Pseudomonas aeruginosa CCM 1961 at 500 micromol/L after 24 to 48 hrs by broth microdilution method; type: functional, organism-based; in short: as §1
[14] = system: Candida albicans; test: Antifungal activity against Candida albicans ATCC 44859 after 48 hrs by broth microdilution method; type: functional; conditions: ATCC 44859, 48 h; in short: as §4
[15] = system: Mycobacterium avium; test: Antimycobacterial activity against isoniazid, rifampicin, ethambutol and ofloxacin-resistant Mycobacterium avium My 330/88 after 14 days; type: functional; conditions: My 330/88, 336 h; in short: as §2
[16] = system: Trichophyton mentagrophytes; test: Antifungal activity against Trichophyton mentagrophytes 445 after 120 hrs by broth microdilution method; type: functional; conditions: Trichophyton mentagrophytes, 445, 120 h; in short: as §3
[17] = system: Escherichia coli; test: Antibacterial activity against Escherichia coli CCM 4517 at 500 micromol/L after 24 to 48 hrs by broth microdilution method; type: functional, organism-based; in short: as §1
[18] = system: Nakaseomyces glabratus; test: Antifungal activity against Candida glabrata 20/I at 500 micromol/L after 24 to 48 hrs by broth microdilution method; type: functional, organism-based; in short: as §4
[19] = system: Staphylococcus aureus; test: Antibacterial activity against Staphylococcus aureus CCM 4516/08 after 24 hrs by broth microdilution method; type: functional; conditions: CCM 4516/08, 24 h; in short: as §1
[20] = system: Klebsiella pneumoniae; test: Antibacterial activity against ESBL-positive Klebsiella pneumoniae J 14368/08 at 500 micromol/L after 24 to 48 hrs by broth microdilution method; type: functional, organism-based; in short: as §1
[21] = system: Mycobacterium tuberculosis; test: Antimycobacterial activity against Mycobacterium tuberculosis H37Rv My 331/88 after 14 days; type: functional; conditions: H37Rv My 331/88, 336 h; in short: as §2
[22] = system: Mycobacterium kansasii; test: Antimycobacterial activity against Mycobacterium kansasii 6509/96 after 21 days; type: functional; conditions: 6509/96, 504 h; in short: as §2
[23] = system: Lichtheimia corymbifera; test: Antifungal activity against Absidia corymbifera 272 after 24 hrs by broth microdilution method; type: functional; conditions: Lichtheimia corymbifera, 272, 24 h; in short: as §4
[24] = system: Lichtheimia corymbifera; test: Antifungal activity against Absidia corymbifera 272 after 48 hrs by broth microdilution method; type: functional; conditions: Lichtheimia corymbifera, 272, 48 h; in short: as §4
[25] = system: Mycobacterium kansasii; test: Antimycobacterial activity against Mycobacterium kansasii 6509/96 after 14 days; type: functional; conditions: 6509/96, 336 h; in short: as §2
[26] = system: Aspergillus fumigatus; test: Antifungal activity against Aspergillus fumigatus 231 after 24 hrs by broth microdilution method; type: functional; conditions: Aspergillus fumigatus, 231, 24 h; in short: as §4
[27] = system: Klebsiella pneumoniae; test: Antibacterial activity against Klebsiella pneumoniae D 11750/08 at 500 micromol/L after 24 to 48 hrs by broth microdilution method; type: functional, organism-based; in short: as §1
[28] = system: Staphylococcus epidermidis; test: Antibacterial activity against Staphylococcus epidermidis H 6966/08 after 24 hrs by broth microdilution method; type: functional; conditions: H 6966/08, 24 h; in short: as §1
[29] = system: Mycobacterium kansasii; test: Antimycobacterial activity against Mycobacterium kansasii 6509/96 after 7 days; type: functional; conditions: 6509/96, 168 h; in short: as §2
[30] = system: Candida albicans; test: Antifungal activity against Candida albicans ATCC 44859 after 24 hrs by broth microdilution method; type: functional; conditions: ATCC 44859, 24 h; in short: as §4
[31] = system: Candida tropicalis; test: Antifungal activity against Candida tropicalis 156 at 500 micromol/L after 24 to 48 hrs by broth microdilution method; type: functional, organism-based; in short: as §4
[32] = system: Enterococcus sp.; test: Antibacterial activity against Enterococcus sp. J 14365/08 at 500 micromol/L after 24 to 48 hrs by broth microdilution method; type: functional, organism-based; in short: as §1
[33] = system: Staphylococcus aureus; test: Antibacterial activity against methicillin-resistant Staphylococcus aureus H 5996/08 after 48 hrs by broth microdilution method; type: functional; conditions: H 5996/08, 48 h; in short: as §1
[34] = system: Pichia kudriavzevii; test: Antifungal activity against Candida krusei E28 after 48 hrs by broth microdilution method; type: functional; conditions: E28, 48 h; in short: as §4
[35] = system: Pichia kudriavzevii; test: Antifungal activity against Candida krusei E28 after 24 hrs by broth microdilution method; type: functional; conditions: E28, 24 h; in short: as §4
[36] = system: Trichosporon asahii; test: Antifungal activity against Trichosporon asahii 1188 after 48 hrs by broth microdilution method; type: functional; conditions: Trichosporon asahii, 1188, 48 h; in short: as §4

CCOP(=O)(OCC)Oc1ccc(Br)cc1C(=O)Nc1cccc(Br)c1
IC50 [1]: 4.41 µM
MIC95 [2]: 31.2 µM (≈ 15.8 µg/mL)
MIC [3]: 16 µM (≈ 8.11 µg/mL)
MIC95 [4]: 250 µM (≈ 127 µg/mL)
MIC95 [5]: 250 µM (≈ 127 µg/mL)
MIC [6]: 4 µM (≈ 2.03 µg/mL)
MIC [7]: 2 µM (≈ 1.01 µg/mL)
MIC [8]: 8 µM (≈ 4.06 µg/mL)
MIC50 [9]: > 500 µM
MIC80 [10]: > 500 µM
MIC [11]: 8 µM (≈ 4.06 µg/mL)
MIC50 [12]: > 500 µM
Activity [13]: inactive
MIC80 [14]: > 500 µM
MIC [15]: 16 µM (≈ 8.11 µg/mL)
MIC50 [16]: > 500 µM
Activity [17]: inactive
Activity [18]: inactive
MIC95 [19]: 31.2 µM (≈ 15.8 µg/mL)
Activity [20]: inactive
MIC [21]: 2 µM (≈ 1.01 µg/mL)
MIC [22]: 8 µM (≈ 4.06 µg/mL)
MIC50 [23]: > 500 µM
MIC50 [24]: > 500 µM
MIC [25]: 8 µM (≈ 4.06 µg/mL)
MIC50 [26]: > 500 µM
Activity [27]: inactive
MIC95 [28]: 31.2 µM (≈ 15.8 µg/mL)
MIC [29]: 4 µM (≈ 2.03 µg/mL)
MIC80 [30]: > 500 µM
Activity [31]: inactive
Activity [32]: inactive
MIC95 [33]: 250 µM (≈ 127 µg/mL)
MIC80 [34]: > 500 µM
MIC80 [35]: > 500 µM
MIC80 [36]: > 500 µM

CCOP(=O)(OCC)Oc1ccc(Br)cc1C(=O)Nc1cccc(C(F)(F)F)c1
IC50 [1]: 1.84 µM
MIC95 [2]: 15.6 µM (≈ 7.75 µg/mL)
MIC [3]: 16 µM (≈ 7.94 µg/mL)
MIC95 [4]: 7.81 µM (≈ 3.88 µg/mL)
MIC95 [5]: 7.81 µM (≈ 3.88 µg/mL)
MIC [6]: 4 µM (≈ 1.98 µg/mL)
MIC [7]: 2 µM (≈ 0.992 µg/mL)
MIC [8]: 8 µM (≈ 3.97 µg/mL)
MIC50 [9]: 62.5 µM (≈ 31 µg/mL)
MIC80 [10]: > 500 µM
MIC [11]: 4 µM (≈ 1.98 µg/mL)
MIC50 [12]: > 500 µM
Activity [13]: inactive
MIC80 [14]: > 500 µM
MIC [15]: 16 µM (≈ 7.94 µg/mL)
MIC50 [16]: 62.5 µM (≈ 31 µg/mL)
Activity [17]: inactive
Activity [18]: inactive
MIC95 [19]: 7.81 µM (≈ 3.88 µg/mL)
Activity [20]: inactive
MIC [21]: 2 µM (≈ 0.992 µg/mL)
MIC [22]: 8 µM (≈ 3.97 µg/mL)
MIC50 [23]: > 500 µM
MIC50 [24]: > 500 µM
MIC [25]: 8 µM (≈ 3.97 µg/mL)
MIC50 [26]: > 500 µM
Activity [27]: inactive
MIC95 [28]: 7.81 µM (≈ 3.88 µg/mL)
MIC [29]: 4 µM (≈ 1.98 µg/mL)
MIC80 [30]: > 500 µM
Activity [31]: inactive
Activity [32]: inactive
MIC95 [33]: 15.6 µM (≈ 7.75 µg/mL)
MIC80 [34]: > 500 µM
MIC80 [35]: > 500 µM
MIC80 [36]: > 500 µM

— ChEMBL document CHEMBL3102784, “Salicylanilide diethyl phosphates: synthesis, antimicrobial activity and cytotoxicity” (Bioorg Med Chem, 2014)
